Insulin prom act: TRM-6 insulin promoter activation | TRM-6 cells (human fetal islet line), insulin promoter eGFP reporter, imaging; plate-scaled: unstimulated 0, stimulated control 100 | activation, % at 2 µM | 130,000 compounds, 0.81% hits;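 active = activation at 2 µM above a set limit, confirmed on inspection of the cell images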;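 also: share of cells whose green reporter signal exceeds an intensity cutoff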
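Test system: TRM-6 insulin promoter–eGFP reporter cells / Quantity: 1,000 cells per well / Reagent: tamoxifen inducer, 0.75 µM, in seeding medium / Compound dosing: 2 µM final, single concentration / Schedule: overnight tamoxifen, then two-day compound incubation at 37 °C / Measured by: automated fluorescence imaging of paraformaldehyde-fixed, Hoechst-counterstained cells, green channel / Read-out: percent activation from GFP-positive cell fraction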
An asterisk follows results filed as active. This is one part of a sample in which hits are shown more often than they occur.

Screening O=S(=O)(c1ccc(F)c(F)c1F)N1CCN(C(=S)Nc2ccccc2)CC1 returned Insulin prom act 324*.
O=C1Cn2c(nc3ccccc32)N1c1cccc(C(F)(F)F)c1 was read as Insulin prom act 0.
Screening O=[N+]([O-])c1cc(C(F)(F)F)ccc1N1CCN(S(=O)(=O)c2ccc3ccccc3c2)CC1 returned Insulin prom act -6.
Screening NS(=O)(=O)c1ccc(NC(=S)Nc2cc(Cl)c(Cl)cc2Cl)cc1 returned Insulin prom act 0.
Screening CC(=O)c1c(C(C)=O)c(C)n(-c2ccc(O)cc2)c1C returned Insulin prom act -8.
For CCn1c(SCc2ccccc2)nnc1-c1cccnc1 the results were Insulin prom act 0.
CC(Cc1ccccc1)C(=O)N(C)Cc1cccnc1 (centres undefined) was read as Insulin prom act 5.
For Cc1c(NC(=O)CN2CCCc3ccccc32)c(=O)n(-c2ccccc2)n1C the results were Insulin prom act 0.
Screening Cc1nc2cccc(C(=O)NCc3ccccc3)c2o1 returned Insulin prom act 7.
O=CNc1ccc(S(=O)(=O)NCc2ccccc2)cc1 was read as Insulin prom act -9.
`CC(=O)N1CCN(C(=S)c2ccc(N(C)C)cc2)CC1` gave Insulin prom act 7.
COCCN(C(=O)/C=C/c1ccccc1)c1nnc(-c2cccnc2)s1 was read as Insulin prom act -5.
For Cc1cc(C)c2nc(/N=C(\N)NC(=O)Nc3ccccc3)nc(C)c2c1 the results were Insulin prom act 5.
Cn1cnnc1SCc1ccc(C(=O)n2ncc(C#N)c2N)cc1 was read as Insulin prom act -9.
For CCC(C)NS(=O)(=O)c1ccc(OCC(=O)NCc2ccc3c(c2)OCO3)cc1 (centres undefined) the results were Insulin prom act 0.
`Cn1cc(Br)c(C(=O)Nc2nccs2)n1` gave Insulin prom act 8.
Screening Cc1ccc(/C([O-])=C(/C(=S)NCc2ccccc2)[n+]2cccc(CO)c2)cc1[N+](=O)[O-] returned Insulin prom act active.
For Cc1ccc2c(c1)N(CCC(=O)NCc1cccs1)C(=O)C(C)O2 (centres undefined) the results were Insulin prom act -4.
For O=C(NCCN1CCOCC1)c1cc2cc(Cl)cc(Cl)c2oc1=O the results were Insulin prom act -14.
`CCN1CCN(C(=S)NC(C)c2ccccc2)CC1` (centres undefined) gave Insulin prom act 3.
Cc1ccc(NCC(=O)Nc2cccc(S(=O)(=O)N(C)C)c2)c(Cl)c1 was read as Insulin prom act 0.
CS(=O)(=O)N(CC(N)=O)c1cccc(Br)c1 was read as Insulin prom act 514*.
`CC(C)(c1ccccc1)c1ccc(OCCCNCCO)cc1` gave Insulin prom act -6.
For COc1ccccc1N1CCN(C(CNS(=O)(=O)c2ccccc2)c2cccnc2)CC1 (centres undefined) the results were Insulin prom act -10.
Screening CC1CCOC2(O1)C(=O)N(CN1CCN(c3ccccc3F)CC1)c1ccccc12 (centres undefined) returned Insulin prom act 6.
COc1cc(/C=N/Nc2snc(SC)c2C#N)ccc1O was read as Insulin prom act 2.
CCCC(C)C(=O)NCc1ccc2c(c1)OCO2 (centres undefined) was read as Insulin prom act 3.
For CCOc1ccc(C(=S)N2CCN(C)CC2)cc1 the results were Insulin prom act 0.
For COc1ccccc1NS(=O)(=O)c1cc([N+](=O)[O-])ccc1N/N=C/c1c(C)[nH]c2ccccc12 the results were Insulin prom act 260*.
`Cc1cccc(NC(=O)CSc2nc3ccccc3o2)c1` gave Insulin prom act -4.
`Cc1[nH]nc(SCC(=O)NC2CCCC2)c1[N+](=O)[O-]` gave Insulin prom act 0.
For O=C(CN1CCCC1)N1c2ccccc2Sc2ccccc21 the results were Insulin prom act 110.
CNc1nc(C(=O)O)nc(N2CCOCC2)n1 was read as Insulin prom act 272.
Screening CC1(c2ccc([N+](=O)[O-])c(CS(=O)(=O)c3ccccc3)c2)OCCO1 returned Insulin prom act 627*.
COc1ccc(/C(N)=N/OC(=O)Cc2ccc(OC)c(OC)c2)cc1 was read as Insulin prom act 210*.
For c1ccc(Oc2ccc(-c3ccnc4ncnn34)cc2)cc1 the results were Insulin prom act 397*.
C=CCNc1nc(NCCN2CCOCC2)nc(N2CCOCC2)n1 was read as Insulin prom act 493*.
O=C(COc1ccc([N+](=O)[O-])cc1)N/N=C/c1cc([N+](=O)[O-])ccc1N1CCOCC1 was read as Insulin prom act 148.
For CCOCCc1nnc(NC(=O)Cc2ccccc2)s1 the results were Insulin prom act 0.

Compound activity (PubChem)
